Assay results of several laboratories.
Lines come from different studies, so protocols differ.
Target: Serine/threonine-protein kinase PAK 4 (PAK4, Homo sapiens, UniProt O96013)

C#Cc1n[nH]c2c(-c3cn(C(C)c4ccccn4)c(=O)[nH]c3=O)cc(F)cc12 (stereo not drawn)
inhibition (enzyme activity, inhibitor; 1 µM): -6%

Cn1cc(-c2cc(F)cc(N3CCn4c(cc5c4CCCC5)C3=O)c2CO)cc(Nc2ccc(N3CCN(C4COC4)CC3)cn2)c1=O
inhibition (enzyme activity, inhibitor; 0.1 µM): 1%

C#Cc1n[nH]c2c(-c3cn([C@@H](C)c4ccccc4)c(=O)[nH]c3=O)cc(F)cc12
inhibition (enzyme activity, inhibitor; 0.1 µM): 0.6%

Cn1cc(-c2cccc(N3CCc4c(sc5c4CC(C)(C)C5)C3=O)c2CO)cc(Nc2ccncn2)c1=O
inhibition (enzyme activity, inhibitor; 1 µM): -6%

O=c1[nH]c2ccccc2n1C1CCN(Cc2ccc(-c3[nH]c4cc5ncnc5cc4nc3-c3ccccc3)cc2)CC1
remaining signal (cell-free assay; 0.5 µM): 102%

Cc1n[nH]c2ccc(-c3cncc(OC[C@@H](N)Cc4c[nH]c5ccccc45)c3)cc12
inhibition (enzyme activity, inhibitor; 1 µM): 26%

Cn1cncc1[C@@](O)(COc1ccc(C#N)cc1-c1ccc(OC(F)(F)F)cc1)c1ccc(C#N)cc1
remaining binding (cell-free assay, competition with immobilised ligand; 1 µM): 100%

Nc1ncc(-c2nc(N3CCOCC3)nc(N3CCOCC3)n2)c(C(F)F)n1
remaining binding (binding, competition with immobilised ligand; 10 µM): 58%

N#CC1(c2ccccn2)CCN(Cc2cc(C(=O)O)c(=O)n3ccccc23)CC1
remaining binding (cell-free assay, competition with immobilised ligand; 1 µM): 100%

Cc1nn(C)cc1-c1nc2c(N3CCN(Cc4ccc(Cl)cc4)CC3)c(Cl)cnc2[nH]1
remaining binding (binding, competition with immobilised ligand; 1 µM): 100%

COc1cc(Nc2ncc(F)c(Nc3ccc4c(n3)NC(=O)C(C)(C)O4)n2)cc(OC)c1OC
inhibition (binding, competition with immobilised ligand; 10 µM): 97%

COc1ncccc1-c1cnn2ccc(N3CCN(C(=O)OC(C)C)CC3)nc12
remaining binding (binding, competition with immobilised ligand; 1 µM): 62%
